Key:
Assay type in all cases: functional, Salmonella enterica subsp. enterica serovar Typhimurium
[1] = test system: Salmonella typhimurium; assay: Antimutagenic activity in Salmonella Typhimurium TA1535 carrying pSK1002 containing umuC'-lacZ fused gene assessed as suppression of 0.1 j/M2 UV light-induced SOS response to alteration in DNA synthesis at 0.1 mM measured by beta-galactosidase activity by Umu test
Procedure, shortened: (§1)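 S. typhimurium TA1535/pSK1002 (umuC′-′lacZ fusion on the plasmid). The overnight culture was diluted 50-fold in fresh TGA medium and grown at 37 °C to A600 0.25-0.30. SOS induction was read as β-galactosidase activity in Miller units. The S9 mix used rat liver S9 (phenobarbital/5,6-benzoflavone-pretreated males) with G-6-P, NADH and NADPH cofactors.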

[2] = test system: Salmonella typhimurium; assay: Antimutagenic activity in Salmonella Typhimurium TA1535 carrying pSK1002 containing umuC'-lacZ fused gene assessed as suppression of furyfuramide-induced SOS response to alteration in DNA synthesis at 0.1 mM measured by beta-galactosidase activity by Umu test; procedure, shortened: as §1
[3] = test system: Salmonella typhimurium; assay: Antimutagenic activity in Salmonella Typhimurium TA1535 carrying pSK1002 containing umuC'-lacZ fused gene assessed as suppression of activated Trp-P-1-induced SOS response to alteration in DNA synthesis at 0.3 mM measured by beta-galactosidase activity by Umu test; procedure, shortened: as §1
[4] = test system: Salmonella typhimurium; assay: Antimutagenic activity in Salmonella Typhimurium TA1535 carrying pSK1002 containing umuC'-lacZ fused gene assessed as suppression of Trp-P-1-induced SOS response to alteration in DNA synthesis at 0.3 mM measured by beta-galactosidase activity by Umu test; procedure, shortened: as §1
[5] = test system: Salmonella typhimurium; assay: Antimutagenic activity in Salmonella Typhimurium TA1535 carrying pSK1002 containing umuC'-lacZ fused gene assessed as suppression of activated MeIQ-induced SOS response to alteration in DNA synthesis at 0.3 mM measured by beta-galactosidase activity by Umu test; procedure, shortened: as §1
[6] = test system: Salmonella typhimurium; assay: Antimutagenic activity in Salmonella Typhimurium TA1535 carrying pSK1002 containing umuC'-lacZ fused gene assessed as suppression of MeIQ-induced SOS response to alteration in DNA synthesis at 0.3 mM measured by beta-galactosidase activity by Umu test; procedure, shortened: as §1
[7] = test system: Salmonella typhimurium; assay: Antimutagenic activity in Salmonella Typhimurium TA1535 carrying pSK1002 containing umuC'-lacZ fused gene assessed as suppression of 0.1 j/M2 UV light-induced SOS response to alteration in DNA synthesis at 0.3 mM measured by beta-galactosidase activity by Umu test; procedure, shortened: as §1
[8] = test system: Salmonella typhimurium; assay: Antimutagenic activity in Salmonella Typhimurium TA1535 carrying pSK1002 containing umuC'-lacZ fused gene assessed as suppression of furyfuramide-induced SOS response to alteration in DNA synthesis at 0.3 mM measured by beta-galactosidase activity by Umu test; procedure, shortened: as §1
[9] = test system: Salmonella typhimurium; assay: Antimutagenic activity in Salmonella Typhimurium TA1535 carrying pSK1002 containing umuC'-lacZ fused gene assessed as suppression of activated Trp-P-1-induced SOS response to alteration in DNA synthesis at 0.6 mM measured by beta-galactosidase activity by Umu test; procedure, shortened: as §1
[10] = test system: Salmonella typhimurium; assay: Antimutagenic activity in Salmonella Typhimurium TA1535 carrying pSK1002 containing umuC'-lacZ fused gene assessed as suppression of Trp-P-1-induced SOS response to alteration in DNA synthesis at 0.6 mM measured by beta-galactosidase activity by Umu test; procedure, shortened: as §1
[11] = test system: Salmonella typhimurium; assay: Antimutagenic activity in Salmonella Typhimurium TA1535 carrying pSK1002 containing umuC'-lacZ fused gene assessed as suppression of activated MeIQ-induced SOS response to alteration in DNA synthesis at 0.6 mM measured by beta-galactosidase activity by Umu test; procedure, shortened: as §1
[12] = test system: Salmonella typhimurium; assay: Antimutagenic activity in Salmonella Typhimurium TA1535 carrying pSK1002 containing umuC'-lacZ fused gene assessed as suppression of MeIQ-induced SOS response to alteration in DNA synthesis at 0.6 mM measured by beta-galactosidase activity by Umu test; procedure, shortened: as §1
[13] = test system: Salmonella typhimurium; assay: Antimutagenic activity in Salmonella Typhimurium TA1535 carrying pSK1002 containing umuC'-lacZ fused gene assessed as suppression of 0.1 j/M2 UV light-induced SOS response to alteration in DNA synthesis at 0.6 mM measured by beta-galactosidase activity by Umu test; procedure, shortened: as §1
[14] = test system: Salmonella typhimurium; assay: Antimutagenic activity in Salmonella Typhimurium TA1535 carrying pSK1002 containing umuC'-lacZ fused gene assessed as suppression of furyfuramide-induced SOS response to alteration in DNA synthesis at 0.6 mM measured by beta-galactosidase activity by Umu test; procedure, shortened: as §1
[15] = test system: Salmonella typhimurium; assay: Inhibition of activated Trp-P-1-induced SOS response to alteration in DNA synthesis in Salmonella Typhimurium TA1535 carrying pSK1002 containing umuC'-lacZ fused gene at 0.6 mM; design: scale not given: the % may be the effect or the level left; procedure, shortened: as §1
[16] = test system: Salmonella typhimurium; assay: Inhibition of activated MeIQ-induced SOS response to alteration in DNA synthesis in Salmonella Typhimurium TA1535 carrying pSK1002 containing umuC'-lacZ fused gene; conditions: Salmonella enterica, read-out: ID50 (the source's name); procedure, shortened: as §1
[17] = test system: Salmonella typhimurium; assay: Inhibition of activated Trp-P-1-induced SOS response to alteration in DNA synthesis in Salmonella Typhimurium TA1535 carrying pSK1002 containing umuC'-lacZ fused gene; conditions: Salmonella enterica, read-out: ID50 (the source's name); procedure, shortened: as §1
[18] = test system: Salmonella typhimurium; assay: Inhibition of Trp-P-1-induced SOS response to alteration in DNA synthesis in Salmonella Typhimurium TA1535 carrying pSK1002 containing umuC'-lacZ fused gene; conditions: Salmonella enterica, read-out: ID50 (the source's name); procedure, shortened: as §1

COc1cc(-c2cc(=O)c3c(OC)c(OC)c(OC)c(OC)c3o2)ccc1O
Activity [1]: 551.9 Miller_unit | Activity [2]: 511.2 Miller_unit | Activity [3]: 182.4 Miller_unit | Activity [4]: 219.1 Miller_unit | Activity [5]: 243.5 Miller_unit | Activity [6]: 195.3 Miller_unit | Activity [7]: 563.5 Miller_unit | Activity [8]: 489.9 Miller_unit | Activity [9]: 118.5 Miller_unit | Activity [10]: 168.9 Miller_unit | Activity [11]: 224.2 Miller_unit | Activity [12]: 163.9 Miller_unit | Activity [13]: 495.7 Miller_unit | Activity [14]: 443.7 Miller_unit | Activity [15]: 76.4% | IC50 [16]: 300 µM | IC50 [17]: 340 µM | IC50 [18]: 160 µM

— ChEMBL document CHEMBL1148948, “Biotransformation of nobiletin by Aspergillus niger and the antimutagenic activity of a metabolite, 4'-hydroxy-5,6,7,8,3'-pentamethoxyflavone” (2004)
